Laboratory results published in ChEMBL document CHEMBL1140082, “Design, synthesis, and biological evaluation of potent c-Met inhibitors” (J Med Chem, 2008).

What was measured:
[1] = Selectivity of cMet over RON
[2] = Selectivity of cMet over KDR
[3] = molecular target: Hepatocyte growth factor receptor (Homo sapiens, UniProt P08581); experiment: Inhibition of cMet by HTRF assay
[4] = molecular target: Vascular endothelial growth factor receptor 2 (Homo sapiens, UniProt P35968); experiment: Inhibition of phosphorylated KDR by HTRF assay
In short: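 HTRF assay against KDR kinase with 10-point serial dilution. ATP at two-thirds of the experimentally determined Km (Eadie-Hofstee and Lineweaver-Burke). Ki derived from the IC50.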

[5] = Inhibition of IGFR
A-431 = experiment: Cytotoxicity against human A431 cells; assay type: functional, cell-based
[6] = molecular target: Tyrosine-protein kinase JAK2 (Homo sapiens, UniProt O60674); experiment: Inhibition of JAK2
[7] = molecular target: Tyrosine-protein kinase ZAP-70 (Homo sapiens, UniProt P43403); experiment: Inhibition of ZAP70
[8] = Clearance in iv dosed rat; assay type: ADME, organism-based; settings: in vivo
[9] = Bioavailability in iv dosed rat; assay type: ADME, organism-based; settings: in vivo
[10] = molecular target: RAC-alpha serine/threonine-protein kinase (Homo sapiens, UniProt P31749); experiment: Inhibition of PKBalpha
[11] = molecular target: T1, Tyrosine-protein kinase JAK3 (Homo sapiens, UniProt P52333); experiment: Inhibition of JAK3
T1 sequence (P52333 whole entry): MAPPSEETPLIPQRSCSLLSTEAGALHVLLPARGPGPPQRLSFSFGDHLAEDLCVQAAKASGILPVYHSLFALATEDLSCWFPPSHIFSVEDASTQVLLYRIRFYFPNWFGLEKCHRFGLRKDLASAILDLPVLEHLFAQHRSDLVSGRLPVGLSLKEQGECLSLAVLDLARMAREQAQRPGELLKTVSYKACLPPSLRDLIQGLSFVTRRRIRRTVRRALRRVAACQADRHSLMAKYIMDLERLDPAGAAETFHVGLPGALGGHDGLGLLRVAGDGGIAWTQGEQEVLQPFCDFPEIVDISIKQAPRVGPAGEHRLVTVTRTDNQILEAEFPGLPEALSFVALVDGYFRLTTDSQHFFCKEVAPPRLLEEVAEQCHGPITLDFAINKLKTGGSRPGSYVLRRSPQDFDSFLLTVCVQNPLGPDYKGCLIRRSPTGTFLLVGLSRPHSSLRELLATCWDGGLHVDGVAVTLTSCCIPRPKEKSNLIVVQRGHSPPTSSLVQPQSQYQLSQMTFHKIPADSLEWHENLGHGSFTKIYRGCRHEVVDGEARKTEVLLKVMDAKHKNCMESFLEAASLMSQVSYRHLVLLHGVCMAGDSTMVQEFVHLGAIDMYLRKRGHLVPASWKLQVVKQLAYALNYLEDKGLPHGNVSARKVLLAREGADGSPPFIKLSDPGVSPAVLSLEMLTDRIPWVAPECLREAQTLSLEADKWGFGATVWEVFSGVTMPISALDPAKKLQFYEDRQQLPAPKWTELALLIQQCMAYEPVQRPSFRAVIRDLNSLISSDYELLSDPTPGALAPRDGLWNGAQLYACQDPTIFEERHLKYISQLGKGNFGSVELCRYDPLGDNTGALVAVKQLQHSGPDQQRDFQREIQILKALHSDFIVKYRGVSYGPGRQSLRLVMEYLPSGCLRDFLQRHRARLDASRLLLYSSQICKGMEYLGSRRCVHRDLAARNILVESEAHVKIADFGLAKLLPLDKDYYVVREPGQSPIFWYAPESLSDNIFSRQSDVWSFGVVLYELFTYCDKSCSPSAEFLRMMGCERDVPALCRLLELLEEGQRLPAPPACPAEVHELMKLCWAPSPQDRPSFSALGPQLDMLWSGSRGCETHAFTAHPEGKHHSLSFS

[12] = molecular target: Ribosomal protein S6 kinase alpha-5 (Homo sapiens, UniProt O75582); experiment: Inhibition of MSK1
[13] = Inhibition of FGFRK
[14] = molecular target: Tyrosine-protein kinase BTK (Homo sapiens, UniProt Q06187); experiment: Inhibition of BTK
Mus musculus = experiment: Inhibition of human recombinant HGF-induced cMet phosphorylation in po or ip dosed BALB/c mouse liver after 2 hrs
[15] = molecular target: Hepatocyte growth factor receptor c-Met (Mus musculus) (UniProt P16056); experiment: Inhibition of human recombinant HGF-mediated cMet phosphorylation in mouse CT26 cells
[16] = Volume of distribution in iv dosed rat; assay type: ADME, organism-based; settings: in vivo
[17] = molecular target: Macrophage-stimulating protein receptor (Homo sapiens, UniProt Q04912); experiment: Inhibition of phosphorylated RON
[18] = molecular target: Ribosomal protein S6 kinase beta-1 (Homo sapiens, UniProt P23443); experiment: Inhibition of P70S6
[19] = Inhibition of P38 kinase
[20] = molecular target: Mitogen-activated protein kinase 3 (Homo sapiens, UniProt P27361); experiment: Inhibition of ERK1
[21] = molecular target: Vascular endothelial growth factor receptor 1 (Homo sapiens, UniProt P17948); experiment: Inhibition of Flt1 kinase
Angiopoietin-1 receptor = Angiopoietin-1 receptor (Homo sapiens, UniProt Q02763); experiment: Inhibition of Tie2 kinase
[22] = Half life in iv dosed rat; assay type: ADME, organism-based; settings: in vivo
[23] = molecular target: cAMP-dependent protein kinase catalytic subunit alpha (Homo sapiens, UniProt P17612); experiment: Inhibition of PKAalpha
[24] = molecular target: Mitogen-activated protein kinase 9 (Homo sapiens, UniProt P45984); experiment: Inhibition of JNK2
[25] = molecular target: Vascular endothelial growth factor receptor 3 (Homo sapiens, UniProt P35916); experiment: Inhibition of Flt4 kinase
[26] = molecular target: Tyrosine-protein kinase Lck (Homo sapiens, UniProt P06239); experiment: Inhibition of LCK
[27] = molecular target: Fibroblast growth factor receptor 2 (Homo sapiens, UniProt P21802); experiment: Inhibition of FGFRK2
Aurora kinase A = molecular target: T2, Aurora kinase A (Homo sapiens, UniProt O14965); experiment: Inhibition of Aurora2
T2 sequence (O14965 whole entry): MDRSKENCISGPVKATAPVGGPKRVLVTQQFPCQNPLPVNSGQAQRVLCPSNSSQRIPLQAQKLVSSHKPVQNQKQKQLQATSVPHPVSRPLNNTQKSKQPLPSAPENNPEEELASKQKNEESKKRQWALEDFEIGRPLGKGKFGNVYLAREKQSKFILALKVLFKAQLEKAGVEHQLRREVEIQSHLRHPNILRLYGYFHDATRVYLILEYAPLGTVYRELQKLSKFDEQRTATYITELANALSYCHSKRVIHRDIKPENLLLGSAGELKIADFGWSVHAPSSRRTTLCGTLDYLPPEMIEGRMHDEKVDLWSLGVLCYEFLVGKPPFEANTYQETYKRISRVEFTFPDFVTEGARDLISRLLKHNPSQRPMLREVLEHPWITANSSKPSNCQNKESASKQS

`COc1cc2nccc(Oc3ccc4cc(NC(=O)Cc5ccccc5)ccc4c3)c2cc1OC` gave a Selectivity ratio [1] of 3, a Selectivity ratio [2] of 9 and a Ki [3] of 89 nM.
`COc1cc2nccc(Oc3ccc(-c4cnc(Nc5ccc(F)cc5)n(C)c4=O)cc3F)c2cc1OC` showed a Ki [4] of 382 nM and a Ki [5] of 70 nM.
`COc1cc2nccc(Oc3ccc(NC(=S)NC(=O)Cc4ccccc4)cc3F)c2cc1OC` gave an IC50 (A-431) of 8.7 nM.
`COc1cc2nccc(Oc3ccc(-c4cnc(C(N)c5ccccc5)n(C)c4=O)cc3F)c2cc1OC` (stereo unspecified) gave a Ki [3] of 72 nM.
Work on `COc1cc2c(Oc3ccc(-c4cnc(Nc5ccc(F)cc5)n(C)c4=O)cc3F)ccnc2cc1OCCCN1CCOCC1` yielded an IC50 [6] of 3400 nM, an IC50 [7] greater than 8300 nM and a clearance [8] of 9.33 mL/min/kg. For the same compound, the bioavailability [9] was 34%, the IC50 [10] was greater than 100000 nM and the IC50 [11] was greater than 1000 nM. It also gave an IC50 [12] greater than 100000 nM, an IC50 [13] greater than 25000 nM and an IC50 [14] of 27 nM. The ED90 (Mus musculus) was 30 mg/kg, the IC50 [15] was 82 nM and the Vd [16] was 3.4 L/kg. The Ki [17] was 28 nM, the IC50 [18] was 5700 nM and the Ki [4] was 139 nM. For the same compound, the IC50 [19] was 3600 nM, the Ki [5] was 22 nM and the IC50 [20] was greater than 100000 nM. For the same compound, the IC50 [21] was 45 nM, the IC50 (Angiopoietin-1 receptor) was 26 nM and the half-life [22] was 2.4 h. It also gave an IC50 [23] greater than 100000 nM, an IC50 [24] greater than 100000 nM and an IC50 [25] of 5 nM. It also gave an IC50 [26] of less than 4 nM, an IC50 [27] of 140 nM and an IC50 (Aurora kinase A) greater than 200 nM. The Ki [3] was 4.9 nM.
For `COc1cc2nccc(Oc3ccc(-c4cnc(Nc5cccc(F)c5)n(C)c4=O)cc3F)c2cc1OC`, the Ki [3] was 38 nM.
